Source: ChEMBL document CHEMBL2069262, “Stimulation of Glucose-Dependent Insulin Secretion by a Potent, Selective sst3 Antagonist” (ACS Med Chem Lett, 2012)
One block for each compound: values may come before it. Activity calls are given as the source filed them. The calls are words filed in the database; no cut-off is given here.

Assays:
[1] = target: T1, Somatostatin receptor type 3 (Homo sapiens, UniProt P32745); experiment: Displacement of [125I]SS-14 from human SST3 receptor expressed in CHO cells after 60 mins by scintillation counting; type: cell-based
[2] = target: Voltage-gated inwardly rectifying potassium channel KCNH2 (Homo sapiens, UniProt Q12809); experiment: Displacement of [35S]MK499 from human Erg expressed in HEK293 cells after 60 mins by scintillation counting; type: cell-based
[3] = target: T1, Somatostatin receptor type 3; type: functional, cell-based, CHO
Mus musculus [4] = experiment: Dose normalized AUC in C57BL/6N mouse at 2 mg/kg, po; type: ADME, organism-based; design: dose 2 mg/kg, route oral; conditions: in vivo
[5] = Cmax in C57BL/6N mouse at 2 mg/kg, po; type: ADME, organism-based; design: dose 2 mg/kg, route oral; conditions: in vivo
[6] = Volume of distribution at steady state in C57BL/6N mouse at 1 mg/kg, iv and 2 mg/kg, po; type: ADME, organism-based; conditions: in vivo, read-out: Vdss
[7] = Half life in C57BL/6N mouse at 1 mg/kg, iv and 2 mg/kg, po; type: ADME, organism-based; conditions: in vivo
[8] = target: Voltage-gated L-type calcium channel (Homo sapiens, UniProt Q13936+Q13698+Q01668+O60840); experiment: Binding affinity to L-type calcium channel
[9] = Oral bioavailability in C57BL/6N mouse at 2 mg/kg; type: ADME, organism-based; conditions: in vivo
[10] = Clearance in C57BL/6N mouse at 1 mg/kg, iv and 2 mg/kg, po; type: ADME, organism-based; conditions: in vivo
[11] = Activation of glucose-stimulated insulin secretion in C57BL/6J mouse pancreatic islets at 10 uM after 1 hr by ELISA in presence of 16 mM glucose relative to DMSO; type: functional; conditions: Pancreatic islet
Procedure, shortened: (§1)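 Pancreatic islets were isolated from normal C57BL/6J mice. Insulin secretion was measured at 2 and 16 mM glucose. Treatments were test agent at 10 μM, octreotide at 50 nM, the two combined, DMSO as negative control and GLP-1 at 10 nM as positive control. n = 4.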

Mus musculus [12] = experiment: Antidiabetic activity in lean C57BL/6N mouse assessed as reduction in dextrose-induced glucose excursion at 10 mg/kg, po administered 1 hr before dextrose challenge measured by intraperitoneal glucose tolerance test; type: functional; design: scale not given: the % may be the effect or the level left
Procedure, shortened: (§2)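 Lean C57BL/6N Tac mice were fasted 5–6 h, then given test agent at 2 or 10 mg/kg 1 h before a dextrose challenge. Glucose tolerance was tested with ip dextrose (ipGTT) or oral dextrose (OGTT). Blood glucose excursion was followed and compared with dextrose alone.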

Mus musculus [13] = experiment: Antidiabetic activity in lean C57BL/6N mouse assessed as reduction in dextrose-induced glucose excursion at 2 mg/kg, po administered 1 hr before dextrose challenge measured by intraperitoneal glucose tolerance test; type: functional; design: scale not given: the % may be the effect or the level left; procedure, shortened: as §2
Mus musculus [14] = experiment: Antidiabetic activity in sst3-knockout lean C57BL/6N mouse assessed as elevation in plasma insulin level at 10 mg/kg, po administered 1 hr before dextrose challenge measured after 10 mins; type: functional, organism-based; design: dose 10 mg/kg
Procedure, shortened: (§3)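 Wild-type and sst3 knockout mice were predosed at −60 min with 10 mg/kg, then given a dextrose challenge. Plasma insulin was measured 10 min after dextrose. n = 5.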

Mus musculus [15] = experiment: Antidiabetic activity in po dosed lean C57BL/6N mouse assessed as reduction in dextrose-induced glucose excursion administered 1 hr before dextrose challenge measured by glucose tolerance test; type: functional, organism-based; procedure, shortened: as §2
[16] = target: Somatostatin receptor type 2 (Mus musculus, UniProt P30875); experiment: Binding affinity to mouse SST2 receptor expressed in CHO cells; type: cell-based
[17] = target: Somatostatin receptor type 2 (Homo sapiens, UniProt P30874); experiment: Binding affinity to human SST2 receptor expressed in CHO cells; type: cell-based
[18] = Activation of glucose-stimulated insulin secretion in C57BL/6J mouse pancreatic islets at 10 uM after 1 hr by ELISA in presence of 2 mM glucose; type: functional; conditions: Pancreatic islet; procedure, shortened: as §1
[19] = target: Somatostatin receptor type 1 (Mus musculus, UniProt P30873); experiment: Binding affinity to mouse SST1 receptor expressed in CHO cells; type: cell-based
[20] = target: T2, Somatostatin receptor type 5 (Mus musculus, UniProt O08858); experiment: Binding affinity to mouse SST5 receptor expressed in CHO cells; type: cell-based
T2 sequence (O08858 whole entry): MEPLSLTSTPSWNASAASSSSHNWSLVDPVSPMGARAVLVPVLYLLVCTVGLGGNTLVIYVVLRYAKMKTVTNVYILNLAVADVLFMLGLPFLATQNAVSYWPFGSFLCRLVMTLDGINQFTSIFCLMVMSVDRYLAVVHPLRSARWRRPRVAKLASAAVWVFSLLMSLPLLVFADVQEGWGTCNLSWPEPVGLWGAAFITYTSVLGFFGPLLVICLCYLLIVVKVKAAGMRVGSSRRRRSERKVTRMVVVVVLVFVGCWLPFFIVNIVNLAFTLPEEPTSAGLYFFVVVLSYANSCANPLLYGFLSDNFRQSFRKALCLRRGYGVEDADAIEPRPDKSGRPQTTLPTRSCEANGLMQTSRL

[21] = Activation of glucose-stimulated insulin secretion in C57BL/6J mouse pancreatic islets at 10 uM after 1 hr by ELISA in presence of 16 mM glucose and 50 nM sst3 agonist octreotide; type: functional; conditions: Pancreatic islet; procedure, shortened: as §1
[22] = target: Somatostatin receptor type 1 (Homo sapiens, UniProt P30872); experiment: Binding affinity to human SST1 receptor expressed in CHO cells; type: cell-based
Mus musculus [23] = experiment: Antidiabetic activity in wild-type lean C57BL/6N mouse assessed as elevation in plasma insulin level at 10 mg/kg, po administered 1 hr before dextrose challenge measured after 10 mins; type: functional; procedure, shortened: as §3
Mus musculus [24] = experiment: Antidiabetic activity in lean C57BL/6N mouse assessed as reduction in dextrose-induced glucose excursion at 10 mg/kg, po administered 1 hr before dextrose challenge measured by oral glucose tolerance test; type: functional; design: scale not given: the % may be the effect or the level left; procedure, shortened: as §2
[25] = target: T3, Somatostatin receptor type 3 (Mus musculus, UniProt P30935); experiment: Displacement of [125I]SS-14 from mouse SST3 receptor expressed in CHO cells after 60 mins by scintillation counting; type: cell-based
Procedure, shortened: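 Competition binding at mouse sst3, read at steady-state equilibrium. Read-out is IC50.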

Mus musculus [26] = experiment: Antidiabetic activity in lean C57BL/6N mouse assessed as reduction in dextrose-induced glucose excursion at 2 mg/kg, po administered 1 hr before dextrose challenge measured by oral glucose tolerance test; type: functional; design: scale not given: the % may be the effect or the level left; procedure, shortened: as §2
[27] = target: T3, Somatostatin receptor type 3; experiment: Antagonist activity at mouse SST3 receptor expressed in CHO cells assessed as inhibition of forskolin/SS-14-stimulated cAMP accumulation preincubated for 15 mins before SS-14 challenge measured after 1 hr by time-resolved fluorescence analysis; type: functional, cell-based
Procedure, shortened: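 Functional antagonism at mouse sst3 against SS-14, run as a cAMP accumulation challenge after the test molecule is prebound. Read-out is IC50.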

[28] = target: Somatostatin receptor type 4 (Homo sapiens, UniProt P31391); experiment: Binding affinity to human SST4 receptor expressed in CHO cells; type: cell-based
Mus musculus [29] = experiment: Antidiabetic activity in sst3-wild-type lean C57BL/6N mouse assessed as reduction in dextrose-induced glucose excursion at 10 mg/kg, po administered 1 hr before dextrose challenge measured by intraperitoneal glucose tolerance test; type: functional; design: scale not given: the % may be the effect or the level left
Procedure, shortened: (§4)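 Wild-type and sst3 knockout mice were studied side by side in an ipGTT. They were predosed with 10 mg/kg 1 h before a 2 g/kg dextrose challenge. Read-out was total blood glucose AUC, compared with dextrose alone.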

[30] = target: Somatostatin receptor type 4 (Mus musculus, UniProt P49660); experiment: Binding affinity to mouse SST4 receptor expressed in CHO cells; type: cell-based
[31] = target: Somatostatin receptor type 5 (Homo sapiens, UniProt P35346); experiment: Binding affinity to human SST5 receptor expressed in CHO cells; type: cell-based
Mus musculus [32] = experiment: Antidiabetic activity in sst3-knockout lean C57BL/6N mouse assessed as reduction in dextrose-induced glucose excursion at 10 mg/kg, po administered 1 hr before dextrose challenge measured by intraperitoneal glucose tolerance test; type: functional, organism-based; design: dose 10 mg/kg; procedure, shortened: as §4

Sequence of Voltage-gated inwardly rectifying potassium channel KCNH2 (Q12809 whole entry): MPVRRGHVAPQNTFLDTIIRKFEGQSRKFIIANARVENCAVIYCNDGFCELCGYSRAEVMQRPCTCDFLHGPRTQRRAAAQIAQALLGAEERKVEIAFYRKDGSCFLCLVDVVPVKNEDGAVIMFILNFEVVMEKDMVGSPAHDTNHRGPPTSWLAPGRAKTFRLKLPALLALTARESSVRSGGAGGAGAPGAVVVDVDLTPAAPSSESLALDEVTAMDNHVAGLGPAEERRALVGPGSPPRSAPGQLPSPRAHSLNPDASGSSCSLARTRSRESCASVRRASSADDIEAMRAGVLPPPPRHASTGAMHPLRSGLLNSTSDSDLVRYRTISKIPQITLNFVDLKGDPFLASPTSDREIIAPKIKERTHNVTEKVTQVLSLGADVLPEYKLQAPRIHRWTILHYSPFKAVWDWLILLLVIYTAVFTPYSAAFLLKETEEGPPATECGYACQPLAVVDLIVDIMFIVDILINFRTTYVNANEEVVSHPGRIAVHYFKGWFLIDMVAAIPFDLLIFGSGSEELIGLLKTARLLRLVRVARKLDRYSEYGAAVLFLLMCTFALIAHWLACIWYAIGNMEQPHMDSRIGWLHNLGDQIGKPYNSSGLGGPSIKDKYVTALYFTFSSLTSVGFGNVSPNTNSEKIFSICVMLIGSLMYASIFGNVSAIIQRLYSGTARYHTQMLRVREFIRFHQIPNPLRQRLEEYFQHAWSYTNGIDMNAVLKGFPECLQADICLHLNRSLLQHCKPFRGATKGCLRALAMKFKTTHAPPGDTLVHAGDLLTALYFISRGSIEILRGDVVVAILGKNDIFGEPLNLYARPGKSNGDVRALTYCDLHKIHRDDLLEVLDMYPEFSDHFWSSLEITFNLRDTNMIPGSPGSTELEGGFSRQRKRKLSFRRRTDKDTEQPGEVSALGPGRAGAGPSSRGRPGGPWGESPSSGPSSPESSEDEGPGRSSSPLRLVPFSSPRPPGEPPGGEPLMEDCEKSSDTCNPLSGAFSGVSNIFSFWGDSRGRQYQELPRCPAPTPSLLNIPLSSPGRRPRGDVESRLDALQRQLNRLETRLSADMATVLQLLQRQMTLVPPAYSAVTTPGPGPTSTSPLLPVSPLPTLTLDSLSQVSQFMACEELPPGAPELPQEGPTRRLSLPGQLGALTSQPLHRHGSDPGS
T1 sequence (P32745 whole entry): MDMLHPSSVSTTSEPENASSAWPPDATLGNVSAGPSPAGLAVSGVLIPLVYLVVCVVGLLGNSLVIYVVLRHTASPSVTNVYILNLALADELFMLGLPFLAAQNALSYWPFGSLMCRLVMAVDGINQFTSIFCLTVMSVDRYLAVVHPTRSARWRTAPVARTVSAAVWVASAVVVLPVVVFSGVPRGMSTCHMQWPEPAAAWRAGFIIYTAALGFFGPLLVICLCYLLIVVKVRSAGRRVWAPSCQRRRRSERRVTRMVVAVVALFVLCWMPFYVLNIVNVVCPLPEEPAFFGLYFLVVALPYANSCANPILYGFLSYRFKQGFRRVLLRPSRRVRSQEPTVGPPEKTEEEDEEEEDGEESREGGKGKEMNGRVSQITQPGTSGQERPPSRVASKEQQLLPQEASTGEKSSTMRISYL
T3 sequence (P30935 whole entry): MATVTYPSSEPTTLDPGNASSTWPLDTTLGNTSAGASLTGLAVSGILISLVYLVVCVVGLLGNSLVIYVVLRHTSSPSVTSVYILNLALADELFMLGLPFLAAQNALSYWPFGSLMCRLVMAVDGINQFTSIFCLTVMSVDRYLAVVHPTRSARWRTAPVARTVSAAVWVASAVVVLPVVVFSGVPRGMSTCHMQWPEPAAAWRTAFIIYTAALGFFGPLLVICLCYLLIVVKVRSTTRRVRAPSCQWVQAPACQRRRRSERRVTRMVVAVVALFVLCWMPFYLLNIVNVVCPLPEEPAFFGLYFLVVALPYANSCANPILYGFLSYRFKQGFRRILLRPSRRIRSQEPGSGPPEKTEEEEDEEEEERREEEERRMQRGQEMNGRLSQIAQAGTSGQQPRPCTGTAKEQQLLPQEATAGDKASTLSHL
Sequence of Somatostatin receptor type 2 (Mus musculus, UniProt P30875) (P30875 whole entry): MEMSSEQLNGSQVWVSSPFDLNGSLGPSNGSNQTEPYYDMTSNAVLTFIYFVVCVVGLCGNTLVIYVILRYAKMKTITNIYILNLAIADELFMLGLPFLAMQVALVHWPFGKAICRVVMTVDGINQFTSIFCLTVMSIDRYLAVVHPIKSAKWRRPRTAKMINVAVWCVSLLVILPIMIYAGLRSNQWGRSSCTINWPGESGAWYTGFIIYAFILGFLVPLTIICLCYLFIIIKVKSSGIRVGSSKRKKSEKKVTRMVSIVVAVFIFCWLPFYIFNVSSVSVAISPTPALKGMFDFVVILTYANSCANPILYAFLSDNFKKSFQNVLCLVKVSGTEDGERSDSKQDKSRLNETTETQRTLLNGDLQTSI
Sequence of Somatostatin receptor type 4 (Mus musculus, UniProt P49660) (P49660 as listed by the source): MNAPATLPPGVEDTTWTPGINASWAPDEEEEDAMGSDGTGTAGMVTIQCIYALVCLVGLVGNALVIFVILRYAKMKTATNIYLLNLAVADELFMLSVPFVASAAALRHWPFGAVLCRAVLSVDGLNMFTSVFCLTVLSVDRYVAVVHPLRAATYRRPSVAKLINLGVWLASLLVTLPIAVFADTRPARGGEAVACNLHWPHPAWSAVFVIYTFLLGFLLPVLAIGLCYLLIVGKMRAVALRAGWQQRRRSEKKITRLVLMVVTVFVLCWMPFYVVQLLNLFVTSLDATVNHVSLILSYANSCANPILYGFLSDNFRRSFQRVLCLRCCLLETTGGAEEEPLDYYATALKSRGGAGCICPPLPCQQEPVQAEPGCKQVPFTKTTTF
Sequence of Somatostatin receptor type 1 (Mus musculus, UniProt P30873) (P30873 whole entry): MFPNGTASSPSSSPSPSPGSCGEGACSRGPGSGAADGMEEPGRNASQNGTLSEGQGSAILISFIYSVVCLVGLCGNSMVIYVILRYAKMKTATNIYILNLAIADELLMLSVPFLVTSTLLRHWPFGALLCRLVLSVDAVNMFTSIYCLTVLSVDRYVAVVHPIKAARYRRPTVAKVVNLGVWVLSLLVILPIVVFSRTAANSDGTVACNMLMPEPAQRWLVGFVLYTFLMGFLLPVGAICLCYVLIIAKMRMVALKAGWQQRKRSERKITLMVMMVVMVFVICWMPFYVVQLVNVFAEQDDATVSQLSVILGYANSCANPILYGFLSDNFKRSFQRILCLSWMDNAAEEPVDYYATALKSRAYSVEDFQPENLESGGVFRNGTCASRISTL
Sequence of Somatostatin receptor type 5 (Homo sapiens, UniProt P35346) (P35346 whole entry): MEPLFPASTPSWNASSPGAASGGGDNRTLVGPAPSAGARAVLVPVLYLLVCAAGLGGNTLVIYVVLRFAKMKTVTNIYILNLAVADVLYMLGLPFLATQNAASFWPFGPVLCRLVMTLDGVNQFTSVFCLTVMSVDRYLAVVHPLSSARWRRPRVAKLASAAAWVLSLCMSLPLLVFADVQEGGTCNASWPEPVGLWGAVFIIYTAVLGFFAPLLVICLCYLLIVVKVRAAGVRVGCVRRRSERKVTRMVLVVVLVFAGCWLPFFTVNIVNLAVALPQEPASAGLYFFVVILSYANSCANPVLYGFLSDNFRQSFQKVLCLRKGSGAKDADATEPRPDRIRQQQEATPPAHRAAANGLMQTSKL
Sequence of Somatostatin receptor type 1 (Homo sapiens, UniProt P30872) (P30872 whole entry): as the sequence (P30873 whole entry) above, with A25G, C26G, S32A, A385T, S389T counted along it
Sequence of Somatostatin receptor type 2 (Homo sapiens, UniProt P30874) (P30874 whole entry): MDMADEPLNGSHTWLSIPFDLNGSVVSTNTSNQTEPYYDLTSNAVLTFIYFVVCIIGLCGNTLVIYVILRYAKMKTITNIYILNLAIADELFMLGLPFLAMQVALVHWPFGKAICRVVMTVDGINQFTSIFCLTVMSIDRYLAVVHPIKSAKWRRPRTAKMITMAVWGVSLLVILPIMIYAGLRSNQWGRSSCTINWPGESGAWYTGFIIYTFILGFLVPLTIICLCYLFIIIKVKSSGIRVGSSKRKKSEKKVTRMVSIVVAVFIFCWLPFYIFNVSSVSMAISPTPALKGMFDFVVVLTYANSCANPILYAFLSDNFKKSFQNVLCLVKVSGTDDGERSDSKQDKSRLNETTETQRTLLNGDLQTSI
Sequence of Somatostatin receptor type 4 (Homo sapiens, UniProt P31391) (P31391 whole entry): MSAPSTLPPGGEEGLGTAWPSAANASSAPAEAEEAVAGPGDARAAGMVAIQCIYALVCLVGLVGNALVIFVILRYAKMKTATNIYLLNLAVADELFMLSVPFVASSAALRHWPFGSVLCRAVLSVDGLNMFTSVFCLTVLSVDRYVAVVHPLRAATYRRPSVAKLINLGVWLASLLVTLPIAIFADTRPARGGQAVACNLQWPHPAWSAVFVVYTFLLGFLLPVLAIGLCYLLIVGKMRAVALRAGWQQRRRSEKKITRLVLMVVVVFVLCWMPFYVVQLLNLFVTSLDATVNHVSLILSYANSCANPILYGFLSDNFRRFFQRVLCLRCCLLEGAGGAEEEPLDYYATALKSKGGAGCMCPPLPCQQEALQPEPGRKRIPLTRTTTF

Structure (SMILES): COC(=O)N1CCC(C2N[C@@H](c3nc(-c4ccccc4)c[nH]3)Cc3c2[nH]c2ccccc32)CC1 (some centres not stated)
- IC50 [1]: 4 nM
- IC50 [2]: 700 nM
- IC50 [3]: 66 nM

Structure (SMILES): CCOCC1(COCC)N[C@@H](c2nc(-c3ccccc3)c[nH]2)Cc2c1[nH]c1ccccc21
- AUC/dose (Mus musculus [4]): 0.06 µM·h/mg
- Cmax [5]: 130 nM
- Vd [6]: 0.7 L/kg
- half-life [7]: 0.54 h
- IC50 [8]: 1526 nM
- bioavailability [9]: 4%
- clearance [10]: 31 mL/min/kg

Structure (SMILES): c1ccc(-c2c[nH]c([C@H]3Cc4c([nH]c5ccccc45)[C@@H](C4CCOCC4)N3)n2)cc1
- Activity [11]: 44%
- Activity (Mus musculus [12]): 78%
- AUC/dose (Mus musculus [4]): 1.3 µM·h/mg
- Activity (Mus musculus [13]): 58%
- Cmax [5]: 840 nM
- Vd [6]: 1.6 L/kg
- Activity (Mus musculus [14]): inactive
- Activity (Mus musculus [15]): Dose-dependent effect
- IC50 [16]: > 10000 nM
- IC50 [1]: 14 nM
- half-life [7]: 1.6 h
- IC50 [17]: > 1000 nM
- IC50 [8]: 1900 nM
- Activity [18]: inactive
- IC50 [19]: > 10000 nM
- IC50 [20]: > 10000 nM
- bioavailability [9]: 45%
- Activity [21]: Active
- IC50 [22]: > 1000 nM
- Activity (Mus musculus [23]): 50%
- Activity (Mus musculus [24]): 67%
- IC50 [25]: 8.9 nM
- clearance [10]: 15 mL/min/kg
- Activity (Mus musculus [26]): 66%
- IC50 [27]: 16 nM
- IC50 [28]: > 1000 nM
- Activity (Mus musculus [29]): 26%
- IC50 [30]: > 10000 nM
- IC50 [31]: > 1000 nM
- IC50 [3]: 22 nM
- Activity (Mus musculus [32]): inactive

Structure (SMILES): CNC(=O)N1CCC(C2N[C@@H](c3nc(-c4ccccc4)c[nH]3)Cc3c2[nH]c2ccccc32)CC1 (some centres not stated)
- IC50 [1]: 35 nM
- IC50 [2]: 240 nM
- IC50 [3]: 180 nM

Structure (SMILES): [O-][S+]1CCC(C2N[C@@H](c3nc(-c4ccccc4)c[nH]3)Cc3c2[nH]c2ccccc32)CC1 (single isomer, unassigned; isomer 1)
- IC50 [1]: 220 nM
- IC50 [3]: 380 nM

Continued by falling IC50 [1], values first:

- IC50 [1]: 390 nM
- IC50 [3]: 1200 nM
Structure (SMILES): c1ccc(-c2c[nH]c([C@H]3Cc4c([nH]c5ccccc45)[C@H](C4CCOCC4)N3)n2)cc1

- IC50 [1]: 120 nM
- IC50 [3]: 290 nM
Structure (SMILES): O=S1(=O)CCC(C2N[C@@H](c3nc(-c4ccccc4)c[nH]3)Cc3c2[nH]c2ccccc32)CC1 (some centres not stated)
- IC50 [2]: 100 nM

- IC50 [1]: 44 nM
Structure (SMILES): CS(=O)(=O)N1CCC(C2N[C@@H](c3nc(-c4ccccc4)c[nH]3)Cc3c2[nH]c2ccccc32)CC1 (some centres not stated)
